Published values pooled from the literature.
Each line is one published result; the experiments were not run side by side.
Target: Casein kinase I isoform gamma-1 (CSNK1G1, Homo sapiens, UniProt Q9HCP0)

SMILES | observed | action | method | concentration | endpoint | result
COc1ccc2cc(OCC3(C(=O)O)CN(C(=O)c4ccc(F)cc4)C3)ccc2c1 | cell-free assay | – | competition with immobilised ligand | 1 µM | remaining binding | 94%
c1cnn2ncc(-c3ccnc(N4CCC45COC5)n3)c2c1 | binding | – | – | 1 µM | remaining binding | 84%
CNC(=O)c1cc(Oc2ccc(NC(=O)Nc3ccc(Cl)c(C(F)(F)F)c3)cc2)ccn1 | enzyme activity | inhibitor | – | 10 µM | inhibition | -13%
COc1cc2ncnc(Nc3ccc(Oc4ccccc4)c(C)c3C)c2cc1OC | enzyme activity | inhibitor | – | 1 µM | inhibition | 0%
CCS(=O)(=O)c1cc2cc(C[C@@](O)(CC(C)(C)c3ccc(F)cc3C(N)=O)C(F)(F)F)[nH]c2cn1 | cell-free assay | – | competition with immobilised ligand | 1 µM | remaining binding | 100%
Nc1ncnc2occ(-c3ccc(NC(=O)Nc4cc(C(F)(F)F)ccc4F)cc3)c12 | cell-free assay | inhibitor | – | 20 µM | remaining signal | 18%
Cc1nc(N2CC[C@@H](O)C2)ncc1-c1cc(C(F)(F)F)cc2[nH]ncc12 | cell-free assay | – | competition with immobilised ligand | 1 µM | remaining binding | 78%
C[C@@H]1CCN(C(=O)CC#N)C[C@@H]1N(C)c1ncnc2[nH]ccc12 | cell-free assay | inhibitor | – | 0.5 µM | remaining signal | 101%
CCCS(=O)(=O)Nc1ccc(F)c(C(=O)c2c[nH]c3ncc(-c4ccc(Cl)cc4)cc23)c1F | enzyme activity | inhibitor | – | 1 µM | inhibition | < 10%
Cc1ccc(NC(=O)c2ccc(C)c(C(F)(F)F)c2)cc1C#Cc1nn(C2CCC(O)CC2)c2ncnc(N)c12 (centres unmarked) | cell-free assay | – | – | 10 µM | remaining signal | 83%
Cc1sc(C(=O)NC2COC2)cc1-n1cc(NC(=O)Nc2c(F)cccc2Cl)cn1 | enzyme activity | inhibitor | – | 10 µM | remaining activity | 101%
O=C1Nc2ccc(Cl)cc2C1=Cc1cc(Cl)c(O)c(Cl)c1 | cell-free assay | – | – | 0.5 µM | remaining signal | 89%
Cc1ccc(Nc2nccc(N(C)c3ccc4c(C)n(C)nc4c3)n2)cc1S(N)(=O)=O | enzyme activity | inhibitor | – | 0.3 µM | inhibition | -27%
COc1cc2c(Nc3ccc(Br)cc3F)ncnc2cc1OCC1CCN(C)CC1 | cell-free assay | – | – | 0.5 µM | remaining signal | 100%
CS(=O)(=O)N1CCCC(NC(=O)[C@H](CCC2CCCCC2)NC(=O)c2ccc(CNc3ncnc4c3nnn4-c3ccccc3)cc2)C1 (some centres unmarked) | cell-free assay | – | competition with immobilised ligand | 0.1 µM | remaining binding | 100%
CC(C)(O)[C@H]1CC[C@H](Nc2ccc3ncc(-c4cccc(C(F)(F)F)c4)n3n2)CC1 | enzyme activity | inhibitor | – | 1 µM | remaining activity | 93%
CC(C)(O)c1cncc(-c2nc3ccc(F)cc3n2C2CC2)c1 | cell-free assay | – | competition with immobilised ligand | 1 µM | remaining binding | 100%
Cc1cnc(NC2CCOCC2)nc1-n1cnc(C(=O)NC(CN)c2cc(F)cc(Cl)c2)c1 (centres unmarked) | enzyme activity | inhibitor | radiometric | 1 µM | remaining activity | 66%
CS(=O)(=O)N1CCCC(NC(=O)[C@H](CCC2CCCCC2)NC(=O)c2ccc(CNC(=O)c3cnc4ccccn34)cc2)C1 (some centres unmarked) | cell-free assay | – | competition with immobilised ligand | 0.1 µM | remaining binding | 100%
CC(C)(C)c1nc(-c2cccc(NS(=O)(=O)c3c(F)cccc3F)c2F)c(-c2ccnc(N)n2)s1 | enzyme activity | inhibitor | radiometric | 1 µM | remaining activity | 96%
